{
  "source": "ChEMBL document CHEMBL4024803",
  "about": "“New Steroidal 4-Aminoquinolines Antagonize Botulinum Neurotoxin Serotype A in Mouse Embryonic Stem Cell Derived Motor Neurons in Postintoxication Model” (J Med Chem, 2018)",
  "key": {"Plasma": {"test_system": "Plasma", "test": "Protein binding in human plasma after 4 hrs by equilibrium dialysis method", "format": "ADME, cell-free", "outline": "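Equilibrium dialysis against buffer, 4 h at 37°C with shaking. After incubation both chambers were matrix-matched and protein-precipitated with cold acetonitrile/water/formic acid containing internal standard. Supernatants were analysed by LC-MS/MS. % free = buffer-chamber / plasma-chamber concentration × 100.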"}, "Serum [1]": {"test_system": "Serum", "test": "Drug uptake in mouse serum at 400 mg/kg, po measured at 90 mins by UPLC-MS/MS method", "format": "ADME, organism-based", "conditions": "in vivo, 1.5 h, BLD = below limit of detection", "outline": "(§1)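 Single oral dose (400 mg/kg, 7 mice; 600 mg/kg, 6 mice), dissolved in DMSO and suspended in 0.5% hydroxyethylcellulose–0.1% Tween 80. Blood taken by cardiac puncture under chloroform, one mouse per time point, 15–120 min. Serum proteins precipitated with 2 volumes acetonitrile; analysed by UPLC-MS/MS against blank human serum calibration. Half-life read from the concentration–time curve.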"}, "[2]": {"test": "Drug uptake in mouse serum at 600 mg/kg, po measured at 120 mins by UPLC-MS/MS method", "format": "ADME, organism-based", "conditions": "read-out: Drug uptake", "outline": "as §1"}, "Cytochrome P450 2D6": {"biological_target": "Cytochrome P450 2D6 (Homo sapiens, UniProt P10635)", "sequence (P10635 whole entry)": "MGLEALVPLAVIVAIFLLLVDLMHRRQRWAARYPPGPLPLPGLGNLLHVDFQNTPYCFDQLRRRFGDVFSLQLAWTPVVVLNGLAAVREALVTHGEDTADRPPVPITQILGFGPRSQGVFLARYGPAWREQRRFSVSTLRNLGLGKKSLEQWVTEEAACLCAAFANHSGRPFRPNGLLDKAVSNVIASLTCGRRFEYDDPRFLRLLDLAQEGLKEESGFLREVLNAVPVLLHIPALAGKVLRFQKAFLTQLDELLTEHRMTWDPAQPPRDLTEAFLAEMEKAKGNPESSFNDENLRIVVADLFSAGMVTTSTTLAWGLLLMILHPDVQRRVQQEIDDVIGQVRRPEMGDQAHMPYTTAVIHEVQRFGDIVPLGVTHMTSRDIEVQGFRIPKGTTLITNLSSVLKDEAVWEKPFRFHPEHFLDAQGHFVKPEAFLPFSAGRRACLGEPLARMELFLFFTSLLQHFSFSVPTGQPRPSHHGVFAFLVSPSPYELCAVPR", "test": "Inhibition of CYP2D6 (unknown origin) using AMMC as substrate", "format": "ADME", "outline": "(§2)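 Active CYP450 enzyme incubated at 37°C for a set time with a fluorogenic probe substrate (BQ, DBF or BFC for CYP3A4; CEC for CYP2C19; AMMC for CYP2D6). IC50 derived from net fluorescent signal.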"}, "[3]": {"biological_target": "Botulinum neurotoxin type A (Clostridium botulinum) (UniProt P0DPI0)", "test": "Inhibition of Clostridium botulinum BoNT/A holotoxin-mediated SNAP-25 cleavage in mouse HBG3 cell-derived motor neurons assessed as full length of SNAP-25 at 10 uM preincubated for 30 mins followed by intoxication measured after 4 hrs by Western blot method relative to control", "parameters": "scale not given: the % may be the effect or the level left"}, "Mus musculus [4]": {"test_system": "Mus musculus", "test": "Drug metabolism in mouse assessed as monoacetylated metabolite formation at 400 to 600 mg/kg, po by UPLC-MS/MS method", "format": "ADME, organism-based", "conditions": "in vivo"}, "Mus musculus [5]": {"test_system": "Mus musculus", "test": "AUC (0 to 120 mins) in mouse at 400 mg/kg, po by UPLC-MS/MS method", "format": "ADME, organism-based", "parameters": "dose 400 mg/kg, time < 2 hr, route oral", "conditions": "in vivo, 2 h"}, "Mus musculus [6]": {"test_system": "Mus musculus", "test": "Drug metabolism in mouse assessed as M+16 metabolite formation at 400 to 600 mg/kg, po by UPLC-MS/MS method", "format": "ADME, organism-based", "conditions": "in vivo"}, "Liver": {"test_system": "Liver", "test": "Half life in human liver microsomes", "format": "ADME, microsome", "outline": "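Substrate-depletion assay: compound incubated with human or mouse liver microsomes for 1 h at 37°C. Half-life and intrinsic clearance derived from compound loss.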"}, "[7]": {"test": "Protein binding in mouse plasma at 600 mg/kg, po by ultra-centrifugation method", "format": "ADME, organism-based", "conditions": "read-out: PPB"}, "[8]": {"test": "Solubility of the compound by spectrofluorimetric detection-based shake-flask method", "format": "physicochemical"}, "Mus musculus [9]": {"test_system": "Mus musculus", "test": "Toxicity in mouse assessed as effect on appearance at 160 mg/kg, po administered for 3 days measured 2 times a day for 30 days", "format": "organism-based", "conditions": "in vivo, 720 h", "outline": "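Groups of five healthy mice were dosed per os for three consecutive days, suspended in 0.5% hydroxyethylcellulose–0.1% Tween 80. Behaviour and appearance were monitored twice daily for 30 days, with survival assessed at 30 days. Non-toxic was defined as all 5 surviving with normal appearance and behaviour.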"}, "Mus musculus [10]": {"test_system": "Mus musculus", "test": "AUC (0 to 120 mins) in mouse at 600 mg/kg, po by UPLC-MS/MS method", "format": "ADME, organism-based", "parameters": "dose 600 mg/kg, time < 2 hr, route oral", "conditions": "in vivo, 2 h"}, "[11]": {"test": "Drug uptake in mouse serum at 400 mg/kg, po measured at 60 mins by UPLC-MS/MS method", "format": "ADME, organism-based", "conditions": "read-out: Drug uptake", "outline": "as §1"}, "Mus musculus [12]": {"test_system": "Mus musculus", "test": "Toxicity in mouse assessed as effect on behavior at 400 to 600 mg/kg, po administered as single dose measured 2 times a day for 30 days", "format": "organism-based", "conditions": "in vivo, 720 h", "outline": "(§3)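 Two groups of 5 healthy mice each received one oral dose, 400 or 600 mg/kg. Survival, appearance and behaviour were followed for 30 days. Non-toxic was defined as all 5 surviving with normal appearance and behaviour.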"}, "[13]": {"test": "Drug uptake in mouse serum at 600 mg/kg, po measured at 15 mins by UPLC-MS/MS method", "format": "ADME, organism-based", "conditions": "read-out: Drug uptake", "outline": "as §1"}, "[14]": {"biological_target": "Botulinum neurotoxin type A (Clostridium botulinum) (UniProt P0DPI0)", "test": "Inhibition of Clostridium botulinum BoNT/A holotoxin-mediated SNAP-25 cleavage in mouse HBG3 cell-derived motor neurons assessed as full length of SNAP-25 at 20 uM treated at 60 mins post intoxication by Western blot method relative to control", "parameters": "scale not given: the % may be the effect or the level left"}, "Mus musculus [15]": {"test_system": "Mus musculus", "test": "Drug metabolism in mouse assessed as (3alpha,5beta,7alpha,12alpha)-3-Amino-24-({4-[(7-chloroquinolin-4-yl)amino]butyl}amino)cholane-7,12-diol formation at 400 to 600 mg/kg, po by UPLC-MS/MS method", "format": "ADME, organism-based", "conditions": "in vivo"}, "Mus musculus [16]": {"test_system": "Mus musculus", "test": "Tmax in mouse at 600 mg/kg, po by UPLC-MS/MS method", "format": "ADME, organism-based", "conditions": "in vivo", "outline": "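Single oral dose in DMSO suspended in 0.5% hydroxyethylcellulose–0.1% Tween 80, given to 7 (400 mg/kg) or 6 (600 mg/kg) mice. Serum came from cardiac puncture under chloroform, one mouse per time point, 15–120 min. Acetonitrile-precipitated serum was analysed by UPLC-MS/MS against calibration in blank human serum.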"}, "Serum [17]": {"test_system": "Serum", "test": "Drug uptake in mouse serum at 400 mg/kg, po measured at 120 mins by UPLC-MS/MS method", "format": "ADME, organism-based", "conditions": "in vivo, 2 h, BLD = below limit of detection", "outline": "as §1"}, "Mus musculus [18]": {"test_system": "Mus musculus", "test": "Toxicity in mouse assessed as effect on survival at 400 to 600 mg/kg, po administered as single dose measured after 30 days", "format": "organism-based", "conditions": "in vivo, 720 h", "outline": "as §3"}, "[19]": {"test": "Protein binding in mouse plasma at 400 mg/kg, po by ultra-centrifugation method", "format": "ADME, organism-based", "conditions": "read-out: PPB"}, "Cytochrome P450 3A4": {"biological_target": "Cytochrome P450 3A4 (Homo sapiens, UniProt P08684)", "sequence (P08684 whole entry)": "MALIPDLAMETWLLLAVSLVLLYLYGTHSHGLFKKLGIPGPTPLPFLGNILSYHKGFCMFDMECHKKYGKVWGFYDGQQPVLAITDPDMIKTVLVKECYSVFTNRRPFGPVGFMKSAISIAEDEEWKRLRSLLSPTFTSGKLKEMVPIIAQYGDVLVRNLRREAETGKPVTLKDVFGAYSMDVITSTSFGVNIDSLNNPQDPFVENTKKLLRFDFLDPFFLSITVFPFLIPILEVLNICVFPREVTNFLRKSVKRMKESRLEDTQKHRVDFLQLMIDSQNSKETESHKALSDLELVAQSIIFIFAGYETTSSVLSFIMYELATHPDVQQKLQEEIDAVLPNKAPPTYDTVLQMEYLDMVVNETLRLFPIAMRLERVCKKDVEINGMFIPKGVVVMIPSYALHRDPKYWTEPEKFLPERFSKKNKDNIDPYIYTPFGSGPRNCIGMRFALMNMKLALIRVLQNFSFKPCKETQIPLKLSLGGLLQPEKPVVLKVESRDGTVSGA", "test": "Inhibition of CYP3A4 (unknown origin) using DBF as substrate", "format": "ADME", "outline": "as §2"}, "[20]": {"test": "Octanol/TBS buffer distribution co-efficient, […] by shake flask method", "format": "physicochemical", "conditions": "octanol/water"}, "[21]": {"biological_target": "Botulinum neurotoxin type A (Clostridium botulinum) (UniProt P0DPI0)", "test": "Inhibition of Clostridium botulinum BoNT/A holotoxin-mediated SNAP-25 cleavage in mouse HBG3 cell-derived motor neurons assessed as full length of SNAP-25 at 20 uM treated at 30 mins post intoxication by Western blot method relative to control", "parameters": "scale not given: the % may be the effect or the level left"}, "[22]": {"biological_target": "Botulinum neurotoxin type A (Clostridium botulinum, UniProt P0DPI0)"}, "[23]": {"test": "Drug uptake in mouse serum at 400 mg/kg, po measured at 22 mins by UPLC-MS/MS method", "format": "ADME, organism-based", "conditions": "read-out: Drug uptake", "outline": "as §1"}},
  "data": [
    {"smiles": "CC(=O)O[C@H]1C[C@H]2[C@@H]([C@H](OC(C)=O)C[C@@H]3C[C@H](N)CC[C@@]32C)[C@@H]2CC[C@H]([C@H](C)CCCNCCCCNc3ccnc4cc(Cl)ccc34)[C@@]12C", "values": [
      {"measurement": "PPB", "setting": "Plasma", "value": "> 99", "unit": "%"},
      {"measurement": "Drug uptake", "setting": "Serum [1]", "value": "Bld"},
      {"measurement": "concentration at 2 h", "setting": "[2]", "value": 2.4, "unit": "µM"},
      {"measurement": "IC50", "setting": "Cytochrome P450 2D6", "value": "> 10", "unit": "µM"},
      {"measurement": "Activity", "setting": "[3]", "value": 72, "unit": "%"},
      {"measurement": "Drug metabolism", "setting": "Mus musculus [4]", "value": "Metabolite_Notdetected"},
      {"measurement": "AUC", "setting": "Mus musculus [5]", "value": 253, "unit": "µM·min"},
      {"measurement": "Drug metabolism", "setting": "Mus musculus [6]", "value": "Metabolite_Notdetected"},
      {"measurement": "t1/2", "setting": "Liver", "value": "> 60", "unit": "min"},
      {"measurement": "fraction unbound", "setting": "[7]", "value": "< 0.01"},
      {"measurement": "solubility thermodynamic", "setting": "[8]", "value": 640, "unit": "µg/mL"},
      {"measurement": "Activity", "setting": "Mus musculus [9]", "value": "Non-Toxic"},
      {"measurement": "AUC", "setting": "Mus musculus [10]", "value": 526, "unit": "µM·min"},
      {"measurement": "concentration at 1 h", "setting": "[11]", "value": 2.8, "unit": "µM"},
      {"measurement": "Activity", "setting": "Mus musculus [12]", "value": "Non-Toxic"},
      {"measurement": "concentration at 0.25 h", "setting": "[13]", "value": 11.9, "unit": "µM"},
      {"measurement": "Activity", "setting": "[14]", "value": 45, "unit": "%"},
      {"measurement": "Drug metabolism", "setting": "Mus musculus [15]", "value": "Metabolite_Notdetected"},
      {"measurement": "Tmax", "setting": "Mus musculus [16]", "value": 15, "unit": "min"},
      {"measurement": "Drug uptake", "setting": "Serum [17]", "value": "Bld"},
      {"measurement": "Activity", "setting": "Mus musculus [18]", "value": "Non-Toxic"},
      {"measurement": "fraction unbound", "setting": "[19]", "value": "< 0.01"},
      {"measurement": "IC50", "setting": "Cytochrome P450 3A4", "value": 1.2, "unit": "µM"},
      {"measurement": "logD", "setting": "[20]", "value": 2.07},
      {"measurement": "Activity", "setting": "[21]", "value": 64, "unit": "%"},
      {"measurement": "IC50", "setting": "[22]", "value": 8, "unit": "µM"},
      {"measurement": "concentration at 22 min", "setting": "[23]", "value": 7.8, "unit": "µM"}
    ]}
  ]
}
